Source: ChEMBL document CHEMBL1146772, “Design, synthesis, and structure-activity relationship of new isobenzofuranone ligands of protein kinase C” (Bioorg Med Chem Lett, 2004)

How the values were obtained:
[1] = biological target: T1, Protein kinase C alpha type (Homo sapiens, UniProt P17252); assay: Displacement of [3H]PDBu from PKC alpha at 100 uM.
In short: (§1)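 Competitive [3H]PDBu binding to recombinant human PKCα (Sf9-expressed), 4.3-4.8 nM, in 50 mM Tris-HCl pH 7.5 containing 4 mM CaCl2, 100 µg/mL sonicated phosphatidylserine, 4 mg/mL BSA and 10 nM [3H]PDBu. Incubation 2 h at 0 °C, then filtration on PEI-treated glass-fiber filters and scintillation counting. 10 µM TPA defined background/nonspecific binding. Ki derived using [3H]PDBu Kd 0.19 nM (Scatchard).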

[2] = biological target: T1, Protein kinase C alpha type; assay: Binding affinity for protein kinase C alpha
[3] = biological target: T1, Protein kinase C alpha type; assay: Displacement of [3H]PDBu from PKC alpha at 100 uM; range 0 to 20; in short: as §1
[4] = biological target: T1, Protein kinase C alpha type; assay: Displacement of [3H]PDBu from PKC alpha at 100 uM; range 60 to 80; in short: as §1
[5] = biological target: T1, Protein kinase C alpha type; assay: Displacement of [3H]PDBu from PKC alpha at 100 uM; range 20 to 40; in short: as §1
[6] = biological target: T1, Protein kinase C alpha type; assay: Displacement of [3H]PDBu from PKC alpha at 100 uM; range 40 to 60; in short: as §1

SMILES | Ki [2] [nM] | further results
C=CCOC(=O)Oc1cccc2c1C(=O)O[C@]2(CO)COC(C)=O | 122 | inhibition [1]: 0%
CC(=O)OC[C@@]1(CO)OC(=O)c2c(OCc3ccccc3)cccc21 | 540 | inhibition [3]: 9%
CCCCCCCCCCCCOc1cccc2c1C(=O)O[C@]2(CO)COC(C)=O | 540 | inhibition [4]: 75%
CCCCCCCCCCCCOc1cccc2c1C(=O)O[C@@]2(CO)COC(=O)C(C)(C)C | 122 | –
CCCCCCCCCCCCOc1cccc2c1C(=O)O[C@@]2(CO)COC(C)=O | 540 | inhibition [5]: 35%
CCCCCCCCCCOc1cccc2c1C(=O)O[C@]2(CO)COC(C)=O | 122 | inhibition [6]: 59%
CCCCCCCCCCOc1cccc2c1C(=O)O[C@@]2(CO)COC(C)=O | 122 | inhibition [5]: 21%
